Yeast eIF2B: eIF2B (yeast) activity modulation; S. cerevisiae eIF2B-epsilon R284H, GCN4-lacZ luminescence; inhibition, % at 25 µM (by protocol); 0.91% of 27,000 active; AID 688;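 active = mutant luminescence inhibited past about 50% while wild type luminescence and mutant growth stay under set limits, limit read from the data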
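Material: yeast eIF2B-epsilon R284H mutant carrying GCN4–beta-galactosidase fusion. Medium: YPD yeast growth medium. Incubation: 16 h growth with compound at 30 °C, 90 min Beta-Glo step. Signal: Beta-Glo luminescence plus absorbance at 595 nm. Evaluation: % inhibition of reporter signal and growth versus controls. Doses: 25 µM single dose.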
Yeast growth tox: Inhibitors of S. cerevisiae growth, toxicity | growth inhibition, % at 25 µM (by protocol) | 0.3% of 30,000 active | S. cerevisiae wild-type growth, A595 turbidity, 16 h;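 active = mutant and wild-type yeast strains alike exhibit over 30% growth inhibition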;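 also: 0% = untreated cell controls and 100% = YPD media blanks without cells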
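System – wild-type and eIF2Bepsilon-R284H mutant S. cerevisiae, screened separately · Measured by – absorbance at 595 nm (turbidity) · Timing – 16 h compound exposure during growth at 30 °C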
* = called active by the depositor; ? = inconclusive; . = no result shown. Hits are enriched below; roughly 1.1% of the tested compounds scored in any of these assays.

SMILES	Yeast eIF2B	Yeast growth tox
O=C1CNC(=O)N1Cc1ccc(Br)cc1	51.0*	-8.9
Cc1ccc(C)c(N2CCN(S(=O)(=O)c3ccc4[nH]c(=O)c(=O)[nH]c4c3)CC2)c1	57.2*	8.9
Cc1cc(C)cc(N(C(C)C(=O)NCCC2=CCCCC2)S(C)(=O)=O)c1 (stereo unspecified)	.	8.3
CC(C)NC(=O)c1cc(-c2cccs2)on1	24.4	17.8
CCC(=O)OCCNc1cc(Sc2nc3ccccc3s2)c2nonc2c1[N+](=O)[O-]	.	52.4*
CCNS(=O)(=O)c1ccc(Br)c(OC)c1	.	17.2
Cc1ccc(C(=O)C(NC(=O)c2ccco2)Nc2sc3c(c2C(N)=O)CCCC3)cc1 (stereo unspecified)	23.0	-3.9
COc1ccc(S(=O)(=O)CCC(=O)N2c3ccccc3CC2C)cc1 (stereo unspecified)	55.8*	-3.6
CCC(Sc1nc2ccccc2s1)C(=O)Nc1cc(C)on1 (stereo unspecified)	27.3	-1.1
CCCS(=O)(=O)N1CCN(C(=O)COc2ccc(OC)cc2)CC1	.	5.5
CC(C)(C)SCCNC(=O)c1ccc(Cl)c(S(=O)(=O)N2CCOCC2)c1	51.9*	0.3
CC1(C)Cc2c(cnn2-c2ccccc2)-c2c1c1ccccc1n2CC(O)CBr (stereo unspecified)	3.0	38.9
C=C(C)c1cccc(C(C)(C)NC(=O)N(Cc2ccccc2)Cc2ccco2)c1	.	-23.5
O=C(Nc1ccc(Br)cc1)c1ccc(N2C(=O)C3CC=C(Cl)CC3C2=O)cc1 (stereo unspecified)	.	-8.2
CCOCC(=O)Nc1ccc(F)c(F)c1	12.3	0.3
Cc1cc(-c2nc3ccccc3o2)c2ccccc2n1	4.7	-5.6
COC(=O)c1ccc(C(=O)OC)c(NC(=O)CN(c2ccc3c(c2)OCO3)S(C)(=O)=O)c1	.	-0.8
CCOc1ccc(-c2[nH]ncc2Oc2ccccc2OC)c(O)c1	8.2	32.5
CC(C)c1cc(NCC2CCCO2)n2c(nc3ccccc32)c1C#N (stereo unspecified)	.	-3.9
Cc1ccnc2nc(C(=O)Nc3ccc(N4CCOCC4)cc3)nn12	52.6*	23.7
O=C(CCCN1C(=O)c2cccc3cccc(c23)C1=O)N1CCc2ccccc2C1	.	9.3
Cc1nc(SCC(=O)NCCc2ccc(Cl)cc2)nc(C)c1C	.	3.2
COc1ccccc1Nc1nc(C)cc(C)c1C(N)=O	52.1*	-12.2
NC(=S)N/N=C/c1ccc(-c2ccc(Cl)c(Cl)c2)o1	43.5	30.0*
O=C(Nc1ccc(N2CCOCC2)cc1)c1ccncc1	-13.1	.
SMILES	Yeast eIF2B	Yeast growth tox
Nc1ccccc1N1CCN(C(=O)c2ccccc2)CC1	9.6	9.5
Cc1ccc(C)c(N=C2CCCN2Cc2ccccc2)c1C#N	56.8*	.
CCC(Sc1nc2sc(C(=O)OC)c(C)c2c(=O)n1N)C(=O)N(CC)CC (stereo unspecified)	7.5	-56.4
CC(Oc1ccc(Cl)cc1Cl)c1nc(-c2ccc(NC(=O)c3ccccn3)cc2)no1 (stereo unspecified)	-8.4	4.2
COc1cc(S(=O)(=O)N(Cc2cccnc2)Cc2ccco2)ccc1-n1cnnn1	52.9*	4.7
C=CCSc1nnc2c(n1)OC(c1cccnc1)N(C(C)=O)c1ccccc1-2 (stereo unspecified)	54.6*	-8.9
Cc1ccc(-c2cn(S(=O)(=O)c3cccc4nsnc34)nc2N)cc1	58.2*	-0.6
O=C(c1c[nH]c2ccc(S(=O)(=O)N3CCOCC3)cc2c1=O)N1CCCC1	60.1*	0.8
CCc1cc2c(SCC(=O)c3ccc(Cl)s3)ncnc2s1	13.8	11.0
CC(C)Oc1cccc(-c2nnc(SCC(=O)Nc3ccc4c(c3)OCCO4)n2N)c1	.	13.0
O=C(O)CN1CCCC1=Nc1ccccc1	.	8.3
O=c1c(Cl)c(N2CCCCC2)cnn1-c1nc2ccccc2[nH]1	73.2*	-4.3
Clc1ccc2nc(N3CCCCC3)[nH]c2c1	36.9	13.8
Nn1c(CSc2nc3ccccc3o2)nnc1CSc1nc2ccccc2o1	60.9*	-20.3
COCC(=O)Nc1c(C(=O)Nc2ccccc2OC)oc2ccccc12	10.1	-16.7
O=S1(=O)C=C(Sc2nnc(-c3ccccc3)o2)c2ccccc21	81.8	76.2*
CCOC(=O)C1=C(N)N2C(=O)C(C)SC2=C(C(=O)OCC)C1c1ccccc1 (stereo unspecified)	49.6	-20.6
COCCCN=C(c1ccco1)n1c(=S)nc(-c2ccco2)n(CCCOC)c1=S	15.8	-28.6
Clc1ccc(CSc2nnc(-c3cccnc3)o2)cc1	-9.1	8.6
COc1ccc(-n2nc(C(=O)Nc3ccc4c(c3)OCO4)c3ccccc3c2=O)c(OC)c1	-17.0	-32.7
COc1ccc(Cl)cc1-n1c(N)c(C(N)=O)sc1=S	52.8*	7.9
c1ccc(-c2nc(CSc3n[nH]c(-c4cccs4)n3)cs2)cc1	.	19.6
COc1ccccc1NC(=O)c1oc2ccccc2c1NC(=O)c1cc(OC)c(OC)c(OC)c1	63.2*	-44.0
CCOC(=O)c1c(N)nn(C(=O)C(C)C)c1-c1ccc(OC)cc1	12.1	-41.0
Cc1nn2c(C)c(C(=O)Nc3ccccc3)cnc2c1C#N	-9.8	?
SMILES	Yeast eIF2B	Yeast growth tox
CN1CCN(C2=Cc3ccccc3Sc3cc(F)c(Cl)cc32)CC1	97.8	99.2*
CCc1c(C)c(C#N)c2nc3ccccc3n2c1NCc1ccco1	.	22.3
CCC(CC)COC(=O)C(C#N)c1nc2ccccc2nc1N1CCOCC1 (stereo unspecified)	14.0	12.2
COc1ccc(-c2cnn(C3CCS(=O)(=O)C3)c2N)cc1 (stereo unspecified)	15.7	24.4
COc1ccc(N/C=C(\C#N)c2nc3ccccc3n2C)c(OC)c1	58.5*	-3.2
CCCCCOC(=O)c1cc(=O)[nH]c2ccccc12	12.6	15.0
O=C(CCSc1nnc(-c2ccco2)o1)Nc1ccc(Cl)cc1	57.5*	-32.0
CCCCCCCCC(=O)Nc1cc(C)ccc1OC	-8.0	2.8
COc1cc(CN2C(=O)C(NC(=O)c3ccco3)(C(F)(F)F)C3=C2CC(C)(C)CC3=O)cc(OC)c1 (stereo unspecified)	14.7	-4.4
CCCCSc1nc2sc3c(c2c(=O)[nH]1)CCC3	15.8	-20.4
CN1CCN(CCC(=O)N2c3ccccc3Sc3ccc(Cl)cc32)CC1	19.8	-1.5
CC1(C)Cc2c(cnn2-c2ccccc2)C(=O)/C1=N\NC(=O)c1ccccc1O	.	20.0
Clc1ccc2c(c1)C(N1CCNCC1)Cc1ccccc1S2 (stereo unspecified)	41.0	86.0*
COC(=O)c1ccc(NC(=O)CSc2nccn2CCc2ccccc2)cc1	18.4	24.0
O=C(Cc1ccc(F)cc1)N(c1ccc(F)cc1)C1C=CS(=O)(=O)C1 (stereo unspecified)	-25.9	-1.3
CCC1CCCCN1Cc1ccc(OC)c(C)c1C (stereo unspecified)	.	21.1
O=C(Nc1ccncc1)c1cc2ccccc2oc1=O	50.3*	9.5
CCOC(=O)CSc1nc2sc3c(c2c(=O)[nH]1)CCCC3	50.1*	-43.8
Cc1cc(NC(=O)C(=O)NCCN2CCN(C(=O)c3cccs3)CC2)ccc1Br	-35.5	-29.7
COc1ccc(S(=O)(=O)CCC(=O)N2CC(=O)N(CCc3ccccc3)C(=O)C2)cc1	25.1	4.2
c1ccc2[nH]c(CSc3nc4ccccc4o3)nc2c1	-0.8	14.9
Cn1c(C(=O)O)c(CC(=O)N2CCC(Cc3ccccc3)CC2)c2ccccc21	16.1	6.9

Compound activity from PubChem BioAssay.
